Legend:
[1] = Chemical stability in aqueous buffer containing 5% DMSO and 5% tween 80 at pH 1.2 assessed as compound recovery in anoxic conditions after 3 hrs by UPLC analysis; type: physicochemical; conditions: read-out: Stability
In short: (§1)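 Stability at 37 °C in aqueous buffer with 5% DMSO and 5% Tween 80 at pH 1.2, 6.8 or 7.4; percent recovery by HPLC/UPLC on BEH C18 column, water+0.1% TFA/acetonitrile gradient from 40% to 95% acetonitrile over 8 min, room temperature.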

[2] = Chemical stability in aqueous buffer containing 5% DMSO and 5% tween 80 at pH 6.8 assessed as compound recovery in anoxic conditions after 24 hrs by UPLC analysis; type: physicochemical; conditions: read-out: Stability; in short: as §1
[3] = Chemical stability in aqueous buffer containing 5% DMSO and 5% tween 80 at pH 7.4 assessed as compound recovery in anoxic conditions after 24 hrs by UPLC analysis; type: physicochemical; conditions: read-out: Stability; in short: as §1
[4] = Chemical stability in aqueous buffer containing 5% DMSO and 5% tween 80 at pH 1.2 assessed as compound recovery in anoxic conditions after 12 hrs by UPLC analysis; type: physicochemical; conditions: pH 1.2, 12 h; in short: as §1
NCI-H460 [5] = assay: Antiproliferative activity against human NCI-H460 cells incubated for 24 hrs drug exposure measured after 48 hrs of recovery by sulforhodamine B assay; type: functional, cell-based
A-431 [6] = assay: Antiproliferative activity against human A431 cells incubated for 24 hrs drug exposure measured after 48 hrs of recovery by sulforhodamine B assay; type: functional, cell-based
A-431 [7] = assay: Antitumor activity against human A431 cells xenografted in nude CD1 mouse assessed as tumor volume inhibition at 35 mg/kg, ip administered qd 3 times per week for 2 weeks relative to control; type: functional; conditions: A-431, ip, 336 h, route intraperitoneal, read-out: TGI
In short: (§2)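 A431 epidermoid carcinoma cells (5 × 10⁶) from in vitro culture were injected s.c. into the right flank of CD1 nude mice on day 0, with 8 mice per group. Dosing began on day 3, at tumors of about 50 mm³, on a qdx3/wx2w schedule. Vehicle was 10% DMSO, 9% HPBCD and 14.4% PEG1000 in water. Tumor diameters were measured twice weekly by caliper, and TVI% was taken versus the vehicle group (Mann–Whitney).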

A-431 [8] = assay: Antitumor activity against human A431 cells xenografted in nude CD1 mouse assessed as tumor volume inhibition at 35 mg/kg, po administered qd 3 times per week for 2 weeks relative to control; type: functional; conditions: A-431, 336 h, read-out: TGI; in short: as §2
Mus musculus [9] = assay: Toxicity in nude CD1 mouse xenografted with human A431 cells assessed as body weight loss at 35 mg/kg, ip administered qd 3 times per week for 2 weeks; type: organism-based, A-431; set-up: dose 35 mg/kg, route intraperitoneal; conditions: in vivo, 336 h
In short: (§3)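 CD1 nude mice bore s.c. A431 xenografts (5 × 10⁶ cells, right flank, 8 mice per group). Dosing started on day 3 on a qdx3/wx2w schedule, in vehicle of 10% DMSO, 9% HPBCD and 14.4% PEG1000 in water. Mice were weighed daily, and BWL% = 100 − (mean body weight day x / mean body weight day 1 × 100), with day 1 the first treatment day. The maximum BWL is reported.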

Mus musculus [10] = assay: Toxicity in nude CD1 mouse xenografted with human A431 cells assessed as body weight loss at 35 mg/kg, po administered qd 3 times per week for 2 weeks; type: organism-based, A-431; set-up: dose 35 mg/kg, route oral; conditions: in vivo, 336 h; in short: as §3
[11] = Solubility in water; type: physicochemical; conditions: buffer
[12] = Chemical stability in aqueous buffer containing 5% DMSO and 5% tween 80 at pH 7.4 assessed as compound recovery in anoxic conditions after 6 hrs by UPLC analysis; type: physicochemical; conditions: read-out: Stability; in short: as §1
A-431 [13] = assay: Antitumor activity against human A431 cells xenografted in nude CD1 mouse assessed as tumor volume inhibition at 37 mg/kg, ip administered qd 3 times per week for 2 weeks relative to control; type: functional; conditions: A-431, ip, 336 h, route intraperitoneal, read-out: TGI; in short: as §2
A-431 [14] = assay: Antitumor activity against human A431 cells xenografted in nude CD1 mouse assessed as tumor volume inhibition at 37 mg/kg, po administered qd 3 times per week for 2 weeks relative to control; type: functional; conditions: A-431, 336 h, read-out: TGI; in short: as §2
Mus musculus [15] = assay: Toxicity in nude CD1 mouse xenografted with human A431 cells assessed as body weight loss at 37 mg/kg, ip administered qd 3 times per week for 2 weeks; type: organism-based, A-431; set-up: dose 37 mg/kg, route intraperitoneal; conditions: in vivo, 336 h; in short: as §3
Mus musculus [16] = assay: Toxicity in nude CD1 mouse xenografted with human A431 cells assessed as body weight loss at 37 mg/kg, po administered qd 3 times per week for 2 weeks; type: organism-based, A-431; set-up: dose 37 mg/kg, route oral; conditions: in vivo, 336 h; in short: as §3
Plasma [17] = assay: Prodrug conversion in mouse plasma assessed as drug concentration at 0.5 hrs; type: ADME, cell-free
In short: (§4)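 Prodrugs already shown stable at pH 1.2, 6.8 and 7.4 were incubated in murine plasma and sampled over time up to 6 h. A parallel incubation used murine plasma pretreated with the esterase inhibitor PMSF (phenylmethyl sulfonyl fluoride).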

Plasma [18] = assay: Prodrug conversion in mouse plasma assessed as drug concentration at 1 hr; type: ADME, cell-free; in short: as §4
Plasma [19] = assay: Prodrug conversion in mouse plasma assessed as drug concentration at 3 hrs; type: ADME, cell-free; in short: as §4
Plasma [20] = assay: Prodrug conversion in mouse plasma assessed as drug concentration at 6 hrs; type: ADME, cell-free; in short: as §4
Plasma [21] = assay: Prodrug conversion in mouse plasma assessed as drug concentration at 6 hrs in presence of esterase inhibitor PMSF; type: ADME, cell-free; in short: as §4
A-431 [22] = assay: Antitumor activity against human A431 cells xenografted in nude CD1 mouse assessed as tumor volume inhibition at 40 mg/kg, ip administered qd 3 times per week for 2 weeks relative to control; type: functional; conditions: A-431, ip, 336 h, route intraperitoneal, read-out: TGI; in short: as §2
A-431 [23] = assay: Antitumor activity against human A431 cells xenografted in nude CD1 mouse assessed as tumor volume inhibition at 40 mg/kg, po administered qd 3 times per week for 2 weeks relative to control; type: functional; conditions: A-431, 336 h, read-out: TGI; in short: as §2
Mus musculus [24] = assay: Toxicity in nude CD1 mouse xenografted with human A431 cells assessed as body weight loss at 40 mg/kg, ip administered qd 3 times per week for 2 weeks; type: organism-based, A-431; set-up: dose 40 mg/kg, route intraperitoneal; conditions: in vivo, 336 h; in short: as §3
Mus musculus [25] = assay: Toxicity in nude CD1 mouse xenografted with human A431 cells assessed as body weight loss at 40 mg/kg, po administered qd 3 times per week for 2 weeks; type: organism-based, A-431; set-up: dose 40 mg/kg, route oral; conditions: in vivo, 336 h; in short: as §3
NCI-H460 [26] = assay: Antitumor activity against human NCI-H460 cells xenografted in nude CD1 mouse assessed as tumor volume inhibition at 25 mg/kg, po administered qd 3 times per week for 2 weeks relative to control; type: functional; conditions: NCI-H460, 336 h, read-out: TGI
In short: (§5)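 CD1 nude mice given s.c. right-flank NCI-H460 (3 × 10⁶) or A431 (5 × 10⁶) cells from culture on day 0; eight mice per group. Dosing began day 3 at ~50 mm³ tumors; vehicle 10% DMSO, 9% HPBCD, 14.4% PEG1000 in water. Diameters taken biweekly by caliper; mice weighed daily, maximum BWL% reported; Mann–Whitney versus vehicle.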

NCI-H460 [27] = assay: Antitumor activity against human NCI-H460 cells xenografted in nude CD1 mouse assessed as tumor volume inhibition at 13 mg/kg, iv administered qd 3 times per week for 2 weeks relative to control; type: functional; conditions: NCI-H460, 336 h, read-out: TGI; in short: as §5
A-431 [28] = assay: Antitumor activity against human A431 cells xenografted in nude CD1 mouse assessed as tumor volume inhibition at 25 mg/kg, po administered qd 3 times per week for 2 weeks relative to control; type: functional; conditions: A-431, 336 h, read-out: TGI; in short: as §5
Mus musculus [29] = assay: Toxicity in nude CD1 mouse xenografted with human NCI-H460 NSCLC cells assessed as body weight loss at 25 mg/kg, po administered qd 3 times per week for 2 weeks; type: organism-based; set-up: dose 25 mg/kg, route oral; conditions: in vivo, 336 h; in short: as §5
Mus musculus [30] = assay: Toxicity in nude CD1 mouse xenografted with human NCI-H460 NSCLC cells assessed as body weight loss at 13 mg/kg, iv administered qd 3 times per week for 2 weeks; type: organism-based; set-up: dose 13 mg/kg, route intravenous; conditions: in vivo, 336 h; in short: as §5
Mus musculus [31] = assay: Toxicity in nude CD1 mouse xenografted with human A431 cells assessed as body weight loss at 25 mg/kg, po administered qd 3 times per week for 2 weeks; type: organism-based, A-431; set-up: dose 25 mg/kg, route oral; conditions: in vivo, 336 h; in short: as §5
[32] = Toxicity in po dosed nude CD1 mouse xenografted with human A431 cells assessed as mortality administered qd 3 times per week for 2 weeks; type: organism-based, A-431; conditions: in vivo
[33] = Toxicity in iv dosed nude CD1 mouse xenografted with human A431 cells assessed as mortality administered qd 3 times per week for 2 weeks; type: organism-based, A-431; conditions: in vivo

Which results are given for Cl.NCCCCNC(=O)Oc1ccc(-c2ccc(/C=C/C(=O)O)cc2)cc1C12CC3CC(CC(C3)C1)C2?
remaining at 3 h [1]: > 99%; remaining at 24 h [2]: > 99%; remaining at 24 h [3]: > 99%; Stability [4]: Stable; IC50 (NCI-H460 [5]): 2600 nM; IC50 (A-431 [6]): 3400 nM; inhibition in vivo at 35 mg/kg (A-431 [7]): 1%; inhibition in vivo at 35 mg/kg (A-431 [8]): 0%; Activity (Mus musculus [9]): 6%; Activity (Mus musculus [10]): 3%; solubility [11]: Insoluble

With Cl.O=C(O)/C=C/c1ccc(-c2ccc(OC(=O)NCCN3CCOCC3)c(C34CC5CC(CC(C5)C3)C4)c2)cc1 as the compound, how does the remaining at 3 h [1] read?
Its remaining at 3 h is over 99%.

What about the remaining at 24 h [2] of the same compound?
The remaining at 24 h was over 99%.

And the remaining at 6 h [12]?
The remaining at 6 h was over 99%.

What about the remaining at 24 h [3] of the same compound?
Its remaining at 24 h is 85%.

What about the Stability [4] of the same compound?
The Stability was “Stable”.

And the IC50 (NCI-H460 [5])?
Its IC50 is 920 nM.

What about the IC50 (A-431 [6]) of the same compound?
Its IC50 is 1400 nM.

And the inhibition in vivo at 37 mg/kg (A-431 [13])?
Its inhibition in vivo at 37 mg/kg is 21%.

What about the inhibition in vivo at 37 mg/kg (A-431 [14]) of the same compound?
Its inhibition in vivo at 37 mg/kg is 0%.

What about the Activity (Mus musculus [15]) of the same compound?
Its Activity is 0%.

What about the Activity (Mus musculus [16]) of the same compound?
The Activity was 0%.

What about the solubility [11] of the same compound?
Its solubility is “Insoluble”.

Which results are given for Cl.O=C(O)/C=C/c1ccc(-c2ccc(OC(=O)N3CCC(N4CCCCC4)CC3)c(C34CC5CC(CC(C5)C3)C4)c2)cc1?
remaining at 3 h [1]: > 99%; remaining at 24 h [2]: > 99%; remaining at 24 h [3]: > 99%; Stability [4]: Stable; Drug metabolism (Plasma [17]): 100%; Drug metabolism (Plasma [18]): 100%; Drug metabolism (Plasma [19]): 100%; Drug metabolism (Plasma [20]): 100%; Drug metabolism (Plasma [21]): 4.13%; IC50 (NCI-H460 [5]): > 10000 nM; IC50 (A-431 [6]): > 10000 nM; inhibition in vivo at 40 mg/kg (A-431 [22]): 26%; inhibition in vivo at 40 mg/kg (A-431 [23]): 22%; Activity (Mus musculus [24]): 0%; Activity (Mus musculus [25]): 4%; solubility [11]: Insoluble

For O=C(O)/C=C/c1ccc(-c2ccc(O)c(C34CC5CC(CC(C5)C3)C4)c2)cc1 [ADAROTENE], which remaining at 3 h [1] is on record?
The remaining at 3 h was over 99%.

What about the remaining at 24 h [2] of the same compound?
Its remaining at 24 h is over 99%.

And the remaining at 24 h [3]?
The remaining at 24 h was over 99%.

And the Stability [4]?
The Stability was “Stable”.

And the IC50 (NCI-H460 [5])?
Its IC50 is 200 nM.

And the IC50 (A-431 [6])?
The IC50 was 120 nM.

And the inhibition in vivo at 25 mg/kg (NCI-H460 [26])?
The inhibition in vivo at 25 mg/kg was 34%.

What about the inhibition in vivo at 13 mg/kg (NCI-H460 [27]) of the same compound?
Its inhibition in vivo at 13 mg/kg is 37%.

And the inhibition in vivo at 25 mg/kg (A-431 [28])?
The inhibition in vivo at 25 mg/kg was 36%.

What about the Activity (Mus musculus [29]) of the same compound?
Its Activity is 9%.

What about the Activity (Mus musculus [30]) of the same compound?
The Activity was 8%.

And the Activity (Mus musculus [31])?
Its Activity is 12%.

What about the solubility [11] of the same compound?
The solubility was “Insoluble”.

What about the MTD at 336 h [32] of the same compound?
Its MTD at 336 h is 25 mg/kg.

And the MTD at 336 h [33]?
Its MTD at 336 h is 13 mg/kg.
